Test results reported in ChEMBL document CHEMBL1135529, “New inhibitors of bacterial protein synthesis from a combinatorial library of macrocycles” (J Med Chem, 2002).
Values after ≈ are worked out from the molar mass of the structure shown.

Columns and labels:
Assay type in all cases: functional
[1] = tested on: Escherichia coli; test: Inhibition of cell free transcription/translation by Escherichia coli s30 bacterial extract.
How it was run: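 Coupled transcription/translation in E. coli S30 extract with pBest Luc plasmid (0.125 μg/μL stock), S30 premix and complete amino acid mix (1 mM each, 10× stock). 35 min at 37 °C, then luciferase read by luminescence. IC50 = concentration reducing luciferase activity to 50% of control; compounds HPLC-purified before IC50 determination.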

[2] = tested on: Escherichia coli; test: In vitro minimum inhibition concentration against Escherichia coli D21f2, LPS mutant; Range is from 25-50.
How it was run: (§1)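 Broth microdilution in duplicate. Overnight culture added to compound in 2.5% DMSO in water; final inoculum about 10²–10³ CFU/well. Growth relative to no-compound control read as A595 after 20–24 h at 37 °C. MIC reported as a range: complete inhibition at the upper concentration, viable cells at the lower. Top concentration 100 μM.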

[3] = tested on: Escherichia coli; test: In vitro minimum inhibition concentration against Escherichia coli K-12, wild type.; how it was run: as §1
[4] = tested on: Escherichia coli; test: In vitro minimum inhibition concentration against Escherichia coli KZM120, pump mutant.; how it was run: as §1
[5] = tested on: Escherichia coli; test: In vitro minimum inhibition concentration against Escherichia coli Ram195, pump mutant.; how it was run: as §1
[6] = In vitro inhibition of translation in luciferase SP6 control plasmid
How it was run: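 Luciferase mRNA transcribed from SP6 plasmid with SP6 RNA polymerase, then translated in E. coli S30 extract for linear templates with S30 premix and complete amino acid mix (1 mM each, 10× stock). 90 min at 37 °C; functional luciferase detected by luminescence. IC50 = concentration reducing luciferase activity to 50% of control.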

[7] = tested on: Escherichia coli; test: In vitro minimum inhibition concentration against Escherichia coli D21f2, LPS mutant; Range is from 12-25.; how it was run: as §1
[8] = tested on: Escherichia coli; test: In vitro minimum inhibition concentration against Escherichia coli D21f2, LPS mutant; Range is from 25-50; how it was run: as §1
[9] = tested on: Escherichia coli; test: In vitro minimum inhibition concentration against Escherichia coli K-12, wild type; Range is from 50-100.; how it was run: as §1
[10] = tested on: Escherichia coli; test: In vitro minimum inhibition concentration against Escherichia coli KZM120, pump mutant; Range is from 50-100.; how it was run: as §1
[11] = tested on: Escherichia coli; test: In vitro minimum inhibition concentration against Escherichia coli Ram195, pump mutant; Range is from 50-100.; how it was run: as §1

NC(N)=NCCC[C@H]1COc2ccc(NC(=O)CNC(=O)c3ccc4nc(O)c(O)nc4c3)cc2C(=O)NC[C@@H](N)C(=O)N[C@@H](Cc2ccc(N)cc2)C(=O)N1
IC50 [1]: 50 µM

NC(N)=NCCC[C@H]1COc2ccc(NC(=O)c3ccc4nc(O)c(O)nc4c3)cc2C(=O)NC[C@@H](N)C(=O)N[C@@H](Cc2ccc(O)cc2)C(=O)N1
MIC [2]: 50 µM (≈ 35.7 µg/mL)
MIC [3]: > 100 µM
MIC [4]: > 100 µM
MIC [5]: > 100 µM
IC50 [1]: 25 µM
IC50 [6]: 50 µM

NC(N)=NCCC[C@@H]1COc2ccc(NC(=O)c3ccc4nc(O)c(O)nc4c3)cc2C(=O)NC[C@H](N)C(=O)N[C@H](Cc2ccc(N)cc2)C(=O)N1
MIC [7]: 25 µM (≈ 17.8 µg/mL)
MIC [3]: > 100 µM
MIC [4]: > 100 µM
MIC [5]: > 100 µM
IC50 [1]: 17 µM
IC50 [6]: 25 µM

NC(N)=NCCC[C@H]1COc2ccc(NC(=O)c3ccc4nc(O)c(O)nc4c3)cc2C(=O)NC[C@@H](N)C(=O)N[C@@H](Cc2ccc(N)cc2)C(=O)N1
MIC [8]: 50 µM (≈ 35.7 µg/mL)
MIC [3]: > 100 µM
MIC [4]: > 100 µM
MIC [5]: > 100 µM
IC50 [1]: 16 µM
IC50 [6]: 13 µM

NC(N)=NCCC[C@H]1COc2ccc(NC(=O)CCNC(=O)c3ccc4nc(O)c(O)nc4c3)cc2C(=O)NC[C@@H](N)C(=O)N[C@@H](Cc2ccc(N)cc2)C(=O)N1
IC50 [1]: 3 µM

NC(N)=NCCC[C@@H]1COc2ccc(NC(=O)c3ccc4nc(O)c(O)nc4c3)cc2C(=O)NC[C@H](N)C(=O)N[C@H](Cc2ccccc2)C(=O)N1
MIC [2]: 50 µM (≈ 34.9 µg/mL)
MIC [9]: 100 µM (≈ 69.9 µg/mL)
MIC [10]: 100 µM (≈ 69.9 µg/mL)
MIC [11]: 100 µM (≈ 69.9 µg/mL)
IC50 [1]: 12 µM

Cc1nc2ccc(C(=O)Nc3ccc4c(c3)C(=O)NC[C@@H](N)C(=O)N[C@@H](Cc3ccc(N)cc3)C(=O)N[C@@H](CCCN=C(N)N)CO4)cc2nc1C
IC50 [1]: > 100 µM

NC(N)=NCCC[C@H]1COc2ccc(NC(=O)c3ccc4nc(O)c(O)nc4c3)cc2C(=O)NC[C@@H](N)C(=O)N[C@@H](Cc2cccnc2)C(=O)N1
IC50 [1]: 50 µM

Cn1c(=O)c(=O)n(C)c2cc(C(=O)Nc3ccc4c(c3)C(=O)NC[C@@H](N)C(=O)N[C@@H](Cc3ccc(N)cc3)C(=O)N[C@@H](CCCN=C(N)N)CO4)ccc21
IC50 [1]: > 100 µM

NC(N)=NCCC[C@H]1COc2ccc(NS(=O)(=O)c3ccc4nc(O)c(O)nc4c3)cc2C(=O)NC[C@@H](N)C(=O)N[C@@H](Cc2ccc(N)cc2)C(=O)N1
IC50 [1]: 62 µM

NC(N)=NCCC[C@H]1COc2ccc(NC(=O)c3cc4nc(O)c(O)nc4cc3[N+](=O)[O-])cc2C(=O)NC[C@@H](N)C(=O)N[C@@H](Cc2ccc(N)cc2)C(=O)N1
IC50 [1]: > 100 µM

NC(N)=NCCC[C@H]1COc2ccc(NC(=O)c3ccc4ccccc4n3)cc2C(=O)NC[C@@H](N)C(=O)N[C@@H](Cc2ccc(N)cc2)C(=O)N1
IC50 [1]: > 100 µM

CN(CC(=O)Nc1ccc2c(c1)C(=O)NC[C@@H](N)C(=O)N[C@@H](Cc1ccc(N)cc1)C(=O)N[C@@H](CCCN=C(N)N)CO2)C(=O)c1ccc2nc(O)c(O)nc2c1
IC50 [1]: > 100 µM

NC(N)=NCCC[C@@H]1COc2ccc(NC(=O)c3ccc4nc(O)c(O)nc4c3)cc2C(=O)NC[C@H](N)C(=O)N[C@H](Cc2ccc(O)cc2)C(=O)N1
MIC [7]: 25 µM (≈ 17.9 µg/mL)
MIC [3]: > 100 µM
MIC [4]: > 100 µM
MIC [5]: > 100 µM
IC50 [1]: 15 µM
IC50 [6]: 35 µM

NC(N)=NCCC[C@@H]1COc2ccc(NC(=O)c3ccc4nc(O)c(O)nc4c3)cc2C(=O)NC[C@@H](N)C(=O)N[C@H](Cc2cccnc2)C(=O)N1
IC50 [1]: 20 µM

NCCCC[C@H]1COc2ccc(NC(=O)c3ccc4nc(O)c(O)nc4c3)cc2C(=O)NC[C@@H](N)C(=O)N[C@@H](Cc2ccccc2)C(=O)N1
MIC [7]: 25 µM (≈ 16.8 µg/mL)
MIC [3]: > 100 µM
MIC [4]: > 100 µM
MIC [5]: > 100 µM
IC50 [1]: 40 µM
IC50 [6]: 50 µM

NC(N)=NCCC[C@H]1COc2ccc(NC(=O)CCCCCNC(=O)c3ccc4nc(O)c(O)nc4c3)cc2C(=O)NC[C@@H](N)C(=O)N[C@@H](Cc2ccc(N)cc2)C(=O)N1
IC50 [1]: 33 µM

NC(N)=NCCC[C@H]1COc2ccc(NC(=O)CCCNC(=O)c3ccc4nc(O)c(O)nc4c3)cc2C(=O)NC[C@@H](N)C(=O)N[C@@H](Cc2ccc(N)cc2)C(=O)N1
IC50 [1]: 75 µM

Cc1cc2nc(O)c(O)nc2cc1S(=O)(=O)Nc1ccc2c(c1)C(=O)NC[C@@H](N)C(=O)N[C@@H](Cc1ccc(N)cc1)C(=O)N[C@@H](CCCN=C(N)N)CO2
IC50 [1]: 2 µM

NC(N)=NCCC[C@H]1COc2ccc(NC(=O)c3ccc4cccnc4c3)cc2C(=O)NC[C@@H](N)C(=O)N[C@@H](Cc2ccc(N)cc2)C(=O)N1
IC50 [1]: > 100 µM

NC(N)=NCCC[C@H]1COc2ccc(NC(=O)c3ccc4ccccc4c3)cc2C(=O)NC[C@@H](N)C(=O)N[C@@H](Cc2ccc(N)cc2)C(=O)N1
IC50 [1]: > 100 µM

NC[C@H]1O[C@H](O[C@H]2[C@H](O)[C@@H](O[C@H]3O[C@H](CO)[C@@H](O)[C@H](N)[C@H]3O)[C@H](N)C[C@@H]2N)[C@H](O)[C@@H](O)[C@@H]1O [KANAMYCIN]
IC50 [1]: 0.04 µM
IC50 [6]: 0.08 µM
